Here are results for twelve compounds from ChEMBL document CHEMBL1128200, “(R)-(+)-N-[3-[5-[(4-fluorophenyl)methyl]-2-thienyl]-1-methyl- 2-propynyl]-N-hydroxyurea (ABT-761), a second-generation 5-lipoxygenase inhibitor” (J Med Chem, 1995).

The target in series [1] is T1, Polyunsaturated fatty acid 5-lipoxygenase (Homo sapiens, UniProt P09917).
T1 sequence (P09917 whole entry): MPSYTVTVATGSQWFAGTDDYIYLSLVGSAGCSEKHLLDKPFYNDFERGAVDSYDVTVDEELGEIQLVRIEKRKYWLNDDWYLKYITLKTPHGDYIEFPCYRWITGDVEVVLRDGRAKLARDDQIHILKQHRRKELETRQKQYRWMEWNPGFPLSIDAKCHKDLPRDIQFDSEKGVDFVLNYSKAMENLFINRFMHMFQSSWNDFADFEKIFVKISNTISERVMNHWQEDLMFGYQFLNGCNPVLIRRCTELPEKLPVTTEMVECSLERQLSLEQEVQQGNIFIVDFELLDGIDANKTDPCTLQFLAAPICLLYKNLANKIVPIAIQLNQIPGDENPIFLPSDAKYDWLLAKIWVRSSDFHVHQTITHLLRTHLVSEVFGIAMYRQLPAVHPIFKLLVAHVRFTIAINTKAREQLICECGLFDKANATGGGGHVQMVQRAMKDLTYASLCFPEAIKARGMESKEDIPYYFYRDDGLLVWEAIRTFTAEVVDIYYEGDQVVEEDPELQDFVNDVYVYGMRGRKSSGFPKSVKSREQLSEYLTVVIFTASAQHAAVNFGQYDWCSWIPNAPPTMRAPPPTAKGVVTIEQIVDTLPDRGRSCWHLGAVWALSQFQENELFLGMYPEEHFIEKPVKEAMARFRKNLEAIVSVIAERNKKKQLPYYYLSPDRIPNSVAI
Description: (§1) 5-lipoxygenase Inhibitory activity was measured by enzyme immunoassay using human whole blood stimulated with calcium ionophore (A23187) and LTB4 (leukotriene B4). The class given is tissue-based. The essentials: (§2)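 Heparinized human blood (20 USP units/mL) preincubated with drug or vehicle 15 min at 37 °C, then stimulated with calcium ionophore A23187; LTB4 in extracts quantified by EIA. IC50 estimated by linear regression; means of at least duplicate, mostly triplicate determinations.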

The subject of another series is Rattus norvegicus. Description: Compound was evaluated in vivo for the rat anaphylaxis leukotriene formation at an oral dose of 30 umol/kg. The series is classed as functional. The essentials:
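Male Sprague-Dawley rats passively sensitized ip with rabbit anti-BSA antiserum; 3 h later challenged ip with 4 mg BSA in PBS. Drug given by oral gavage 1 h before challenge; killed 15 min post-challenge, peritoneal fluid collected, methanol-extracted, LTE4 measured by EIA. 8 rats/group; percent inhibition versus control group mean.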

The subject of another series is Monkey. The following applies: Cercopithecidae; Liver.
In series [2] the target is T2, Polyunsaturated fatty acid 5-lipoxygenase (Homo sapiens) (UniProt P09917).
T2 sequence (whole entry): T1 sequence (P09917 whole entry)
The description is as §1. The conditions noted are these: concentration not given here. The series is classed as tissue-based. The essentials: as §2

Series [3] is described as follows: Oral bioavailability was determined in guinea pig. The series is classed as ADME, organism-based, Cavia porcellus. The conditions noted are these: in vivo.
A short description of series [4]: Oral bioavailability was determined in mouse. The class given is ADME, organism-based. The conditions noted are these: in vivo.
A short description of series [5]: Oral bioavailability in rat. The series is classed as ADME, organism-based. The following applies: in vivo.
The nature of series [6]: Oral bioavailability was determined in cynomolgus monkey. The series is classed as ADME, organism-based, Macaca fascicularis. The following applies: in vivo.
The nature of series [7]: Oral bioavailability was determined in dog. The series is classed as ADME, organism-based, Canis lupus familiaris. The conditions noted are these: in vivo.

With `C[C@@H](C#Cc1ccc(Cc2ccc(F)cc2)s1)N(O)C(N)=O`, the half-inhibitory concentration (IC50) (in general, the concentration needed to halve the response being measured) in series [1] turned out to be 200 nM. Besides, the ED50 (as a rule, the dose that gives a 50% effect, or the effect in half of the subjects) in the series on Rattus norvegicus was 2.1 mg/kg.
For `NC(=O)N(O)CC#Cc1ccc(Cc2ccc(F)cc2)s1`, in series [1], the IC50 worked out at 70 nM. In the series with Rattus norvegicus, the inhibition in vivo (usually the drop in the measured response relative to a control, in per cent) at 30 µmol/kg is 78%. The GT rate in the series on Monkey was 0.05.
Regarding `C[C@H](C#Cc1ccc(Oc2ccc(F)cc2)o1)N(O)C(N)=O`, the IC50 in series [1] is 80 nM. This compound came in with an ED50 with Rattus norvegicus of 1.4 mg/kg. Further, the GT rate with Monkey turned out to be 0.01.
Regarding `CC(C#Cc1ccc(Cc2ccc(F)cc2)s1)N(O)C(N)=O` (configuration not stated), the IC50 in series [1] turned out to be 200 nM. Further, in the series with Rattus norvegicus, the ED50 is 5.6 mg/kg.
Turning to `C[C@@H](C#Cc1ccc(Oc2ccc(F)cc2)o1)N(O)C(N)=O`, the IC50 in [1] is 50 nM. For the same compound, the median effective dose (ED50) in the series on Rattus norvegicus amounted to 1.5 mg/kg. For the same compound, the GT rate in the series on Monkey turned out to be 0.05.
On to `CC(c1cc2ccccc2s1)N(O)C(N)=O` (configuration not stated) [ZILEUTON], for which the median effective dose (ED50) with Rattus norvegicus was 4.4 mg/kg. In addition, the GT rate in the series on Monkey came to 0.12.
Regarding `CC(c1ccc(Oc2ccc(F)cc2)o1)N(O)C(N)=O` (configuration not stated), the inhibition (usually the percentage by which the read-out fell short of the control) in series [2] was determined as 58%. In the series with Rattus norvegicus, the inhibition in vivo at 30 µmol/kg amounted to 0%. This compound came in with a GT rate in the series with Monkey of 0.31.
In the case of `NC(=O)N(O)CC#Cc1ccc(Oc2ccc(F)cc2)o1`, in series [1], the IC50 worked out at 60 nM. Also, in the series with Rattus norvegicus, the inhibition in vivo at 30 µmol/kg was 70%. In addition, the GT rate with Monkey was found to be 0.03.
In the case of `CC(C#Cc1ccc(Oc2ccc(F)cc2)o1)N(O)C(N)=O` (configuration not stated), in [1], the IC50 was determined as 80 nM. The same compound displayed an ED50 in the series on Rattus norvegicus of 1.2 mg/kg. Besides, the GT rate in the series on Monkey turned out to be 0.02.
For `C[C@H](C#Cc1ccc(Cc2ccc(F)cc2)s1)N(O)C(N)=O` [ATRELEUTON], the bioavailability (as a rule, the share of a dose that reaches the circulation, judged against a reference dose that is usually intravenous) in [3] stood at 90%; in series [4], 100%; in series [5], 60%; in [6] it was 90%; in series [7], 95%. Moreover, the ED50 in the series with Rattus norvegicus turned out to be 2.8 mg/kg.
In the series on Monkey, `CC(/C=C/c1ccc(Oc2ccc(F)cc2)o1)N(O)C(N)=O` (configuration not stated) came in with a GT rate of 0.07.
`CC(/C=C\c1ccc(Oc2ccc(F)cc2)o1)N(O)C(N)=O` (configuration not stated): the GT rate with Monkey was 2.4.
